The values that follow come from ChEMBL document CHEMBL4411287, “Discovery and optimization of a series of 3-substituted indazole derivatives as multi-target kinase inhibitors for the treatment of lung squamous cell carcinoma” (Eur J Med Chem, 2019).

A short description of data set [1]: Solubility of compound. The format is physicochemical.
In data set [2] the target is Fibroblast growth factor receptor 3 (Homo sapiens) (UniProt P22607). Briefly: Inhibition of FGFR3 (unknown origin) at 100 nM relative to control. In a few lines:
(§1)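 Purified recombinant kinase domains run in ELISA on precoated poly(Glu,Tyr) 4:1 (20 µg/mL) with 10 µM ATP in 50 mM HEPES pH 7.4, 50 mM MgCl2, 0.5 mM MnCl2, 0.2 mM Na3VO4, 1 mM DTT; 1% DMSO control; 60 min at 37 °C. Phosphotyrosine read by PY99 antibody, HRP anti-mouse IgG, OPD/H2O2 at 490 nm; inhibition = [1−A490/A490control]×100%; two separate experiments.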

For data set [3], the target named is Epidermal growth factor receptor (Homo sapiens) (UniProt P00533). Briefly: Inhibition of EGFR (unknown origin) at 10 nM relative to control.
A further data set deals with KG-1. The experiment in a line: Antiproliferative activity against FGFR1 fused human KG1 cells after 72 hrs by CCK8 assay. The format is functional, cell-based. Particulars: KG-1, 72 h. Put shortly: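 Cells seeded at low density in growth medium and compounds added the next day. Incubated 72 h, then proliferation read by sulforhodamine B, MTT or CCK-8. IC50 obtained by four-parameter concentration-response curve fitting.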
For orientation: Tetrazolium dyes change colour on reduction, which living cells bring about.

Data set [4] addresses Tyrosine-protein kinase BTK (Homo sapiens) (UniProt Q06187). Briefly: Inhibition of BTK (unknown origin) at 10 nM relative to control.
The nature of data set [5]: Efflux ratio of permeability in human Caco2 cells at 5 uM after 120 mins by LC-MS/MS analysis. The format is ADME, cell-based. Particulars: Caco-2. Put shortly: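 Caco-2 (C2BBe1) monolayers grown to confluence on collagen-coated transwell polycarbonate membranes. Compound at 5 μM added apically or basolaterally in HBSS with 10 mM HEPES at pH 7.4 and 6.8. Duplicate samples taken at 120 min and analysed by LC-MS/MS. Efflux ratio = Papp(B→A)/Papp(A→B).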
In general terms: Caco-2 cells form a polarised layer with tight junctions and transporters.

In data set [6] the target is Vascular endothelial growth factor receptor 1 (Homo sapiens) (UniProt P17948). The experiment in a line: Inhibition of VEGFR1 (unknown origin) at 10 nM relative to control. In a few lines: (§2)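 ELISA with purified recombinant kinase on plates precoated with poly(Glu,Tyr) 4:1 at 20 µg/mL. ATP 10 µM in HEPES pH 7.4 buffer with MgCl2, MnCl2, Na3VO4 and DTT. Run 60 min at 37 °C. Detected with anti-phosphotyrosine PY99, HRP secondary antibody and o-phenylenediamine, read at 490 nm. Inhibition % = [1 − A490/A490 control]×100. 1% DMSO as negative control.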

The target of data set [7] is Mitogen-activated protein kinase 1 (Homo sapiens) (UniProt P28482). The experiment in a line: Inhibition of ERK2 (unknown origin) at 100 nM relative to control.
Data set [8] has as its target Mitogen-activated protein kinase 3 (Homo sapiens) (UniProt P27361). The experiment in a line: Inhibition of ERK1 (unknown origin) at 10 nM relative to control.
The target of data set [9] is Receptor-type tyrosine-protein kinase FLT3 (Homo sapiens) (UniProt P36888). Briefly: Inhibition of FLT-3 (unknown origin) at 100 nM relative to control. Put shortly: as §1
Data set [10] concerns the target Fibroblast growth factor receptor 4 (Homo sapiens) (UniProt P22455). Briefly: Inhibition of FGFR4 (unknown origin) at 100 nM relative to control. In a few lines: as §1
The target in data set [11] is Receptor-type tyrosine-protein kinase FLT3 (Homo sapiens) (UniProt P36888). The experiment in a line: Inhibition of FLT-3 (unknown origin) at 10 nM relative to control. In a few lines: as §1
Data set [12] deals with T1, Ephrin type-B receptor 2 (Homo sapiens) (UniProt P29323).
T1 sequence (whole entry): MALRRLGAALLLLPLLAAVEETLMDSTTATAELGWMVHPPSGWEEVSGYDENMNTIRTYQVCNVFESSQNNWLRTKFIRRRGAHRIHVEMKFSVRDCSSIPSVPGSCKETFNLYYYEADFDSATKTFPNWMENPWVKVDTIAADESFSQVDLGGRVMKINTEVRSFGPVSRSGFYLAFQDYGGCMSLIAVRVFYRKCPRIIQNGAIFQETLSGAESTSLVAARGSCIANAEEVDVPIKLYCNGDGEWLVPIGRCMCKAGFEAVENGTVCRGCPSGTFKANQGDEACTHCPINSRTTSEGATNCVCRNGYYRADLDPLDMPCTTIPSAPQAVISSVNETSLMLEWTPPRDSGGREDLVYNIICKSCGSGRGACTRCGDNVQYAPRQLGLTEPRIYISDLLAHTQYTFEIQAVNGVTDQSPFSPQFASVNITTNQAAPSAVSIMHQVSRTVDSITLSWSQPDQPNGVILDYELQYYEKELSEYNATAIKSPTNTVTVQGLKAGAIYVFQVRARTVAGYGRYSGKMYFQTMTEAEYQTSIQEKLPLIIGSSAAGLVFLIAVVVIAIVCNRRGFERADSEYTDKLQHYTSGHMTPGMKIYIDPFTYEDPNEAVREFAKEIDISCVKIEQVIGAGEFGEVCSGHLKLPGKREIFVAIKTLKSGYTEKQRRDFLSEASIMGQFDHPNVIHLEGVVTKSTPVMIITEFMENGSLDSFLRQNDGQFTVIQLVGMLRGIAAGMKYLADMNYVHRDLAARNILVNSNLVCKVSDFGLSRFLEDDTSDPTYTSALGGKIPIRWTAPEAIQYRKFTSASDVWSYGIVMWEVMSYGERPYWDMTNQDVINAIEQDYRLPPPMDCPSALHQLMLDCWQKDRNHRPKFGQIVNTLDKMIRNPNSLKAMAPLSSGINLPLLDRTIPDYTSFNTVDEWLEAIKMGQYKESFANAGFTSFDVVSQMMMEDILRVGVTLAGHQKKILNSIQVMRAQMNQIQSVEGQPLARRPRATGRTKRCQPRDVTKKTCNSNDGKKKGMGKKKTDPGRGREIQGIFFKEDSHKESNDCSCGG
The experiment in a line: Inhibition of EPH-B2 (unknown origin) at 10 nM relative to control. In a few lines:
as §1

Data set [13] has as its target Cyclin-dependent kinase 4 (Homo sapiens) (UniProt P11802). Briefly: Inhibition of CDK4 (unknown origin) at 1000 nM relative to control.
Data set [14] concerns the target Angiopoietin-1 receptor (Homo sapiens) (UniProt Q02763). The experiment in a line: Inhibition of Tie-2 (unknown origin) at 10 nM relative to control. Put shortly:
as §2

The target in data set [15] is Macrophage colony-stimulating factor 1 receptor (Homo sapiens) (UniProt P07333). Briefly: Inhibition of CSF-1R (unknown origin) at 1000 nM relative to control.
The target in data set [16] is Tyrosine-protein kinase receptor UFO (Homo sapiens) (UniProt P30530). The experiment in a line: Inhibition of AXL (unknown origin) at 1000 nM relative to control.
Data set [17] addresses Tyrosine-protein kinase JAK1 (Homo sapiens) (UniProt P23458). Briefly: Inhibition of JAK1 (unknown origin) at 100 nM relative to control. Put shortly: as §1
Data set [18] concerns the target Hepatocyte growth factor receptor (Homo sapiens) (UniProt P08581). The experiment in a line: Inhibition of c-Met (unknown origin) at 1000 nM relative to control. In a few lines:
as §2

In data set [19] the target is Tyrosine-protein kinase BTK (Homo sapiens) (UniProt Q06187). Briefly: Inhibition of BTK (unknown origin) at 100 nM relative to control.

pIC50: −log10 of the molar value. In brackets after ≈: the same amount, converted by molar mass.

Sequence of Tyrosine-protein kinase BTK (Homo sapiens) (Q06187 whole entry): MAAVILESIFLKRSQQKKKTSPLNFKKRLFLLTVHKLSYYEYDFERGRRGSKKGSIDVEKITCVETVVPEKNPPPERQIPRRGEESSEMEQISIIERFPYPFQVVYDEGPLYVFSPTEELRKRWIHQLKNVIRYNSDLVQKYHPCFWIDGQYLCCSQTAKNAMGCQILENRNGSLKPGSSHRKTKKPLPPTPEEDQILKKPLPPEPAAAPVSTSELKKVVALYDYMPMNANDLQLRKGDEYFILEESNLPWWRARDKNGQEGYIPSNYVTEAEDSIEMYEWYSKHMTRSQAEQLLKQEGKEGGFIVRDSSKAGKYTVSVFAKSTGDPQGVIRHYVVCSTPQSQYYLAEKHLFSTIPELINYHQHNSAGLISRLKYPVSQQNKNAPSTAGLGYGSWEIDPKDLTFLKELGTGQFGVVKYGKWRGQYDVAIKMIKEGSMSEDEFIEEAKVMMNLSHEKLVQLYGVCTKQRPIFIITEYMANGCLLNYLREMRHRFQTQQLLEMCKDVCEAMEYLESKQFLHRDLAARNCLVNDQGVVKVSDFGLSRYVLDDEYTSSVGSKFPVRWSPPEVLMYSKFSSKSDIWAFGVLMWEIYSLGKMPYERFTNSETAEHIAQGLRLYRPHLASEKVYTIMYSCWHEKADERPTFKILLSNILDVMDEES
Sequence of Receptor-type tyrosine-protein kinase FLT3 (Homo sapiens) (P36888 whole entry): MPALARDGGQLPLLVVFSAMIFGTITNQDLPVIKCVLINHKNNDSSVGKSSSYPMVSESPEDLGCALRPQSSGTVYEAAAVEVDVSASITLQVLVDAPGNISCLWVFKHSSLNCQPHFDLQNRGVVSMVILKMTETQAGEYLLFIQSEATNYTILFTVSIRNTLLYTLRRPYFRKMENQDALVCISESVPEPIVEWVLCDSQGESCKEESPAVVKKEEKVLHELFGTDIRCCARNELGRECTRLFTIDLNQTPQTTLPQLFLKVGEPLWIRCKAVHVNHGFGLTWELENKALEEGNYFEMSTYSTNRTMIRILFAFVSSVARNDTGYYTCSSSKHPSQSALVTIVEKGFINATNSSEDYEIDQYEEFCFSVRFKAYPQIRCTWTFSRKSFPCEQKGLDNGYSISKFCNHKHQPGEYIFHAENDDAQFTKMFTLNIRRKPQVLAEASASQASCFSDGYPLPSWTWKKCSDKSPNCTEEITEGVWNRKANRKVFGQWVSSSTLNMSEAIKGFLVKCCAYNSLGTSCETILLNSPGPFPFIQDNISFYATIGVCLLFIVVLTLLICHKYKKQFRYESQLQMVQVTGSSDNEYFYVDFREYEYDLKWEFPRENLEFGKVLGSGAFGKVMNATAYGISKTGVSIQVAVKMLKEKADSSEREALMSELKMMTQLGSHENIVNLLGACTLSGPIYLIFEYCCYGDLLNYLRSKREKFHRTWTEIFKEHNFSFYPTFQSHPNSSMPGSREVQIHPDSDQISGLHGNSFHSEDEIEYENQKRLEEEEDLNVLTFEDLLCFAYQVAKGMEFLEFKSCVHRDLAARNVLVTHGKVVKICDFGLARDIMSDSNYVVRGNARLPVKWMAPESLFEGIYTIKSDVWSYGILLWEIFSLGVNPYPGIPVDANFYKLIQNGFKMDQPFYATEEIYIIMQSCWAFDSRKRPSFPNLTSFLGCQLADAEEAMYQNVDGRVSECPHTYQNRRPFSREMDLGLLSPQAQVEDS
Sequence of Epidermal growth factor receptor (Homo sapiens) (P00533 whole entry, the tested form may be a part): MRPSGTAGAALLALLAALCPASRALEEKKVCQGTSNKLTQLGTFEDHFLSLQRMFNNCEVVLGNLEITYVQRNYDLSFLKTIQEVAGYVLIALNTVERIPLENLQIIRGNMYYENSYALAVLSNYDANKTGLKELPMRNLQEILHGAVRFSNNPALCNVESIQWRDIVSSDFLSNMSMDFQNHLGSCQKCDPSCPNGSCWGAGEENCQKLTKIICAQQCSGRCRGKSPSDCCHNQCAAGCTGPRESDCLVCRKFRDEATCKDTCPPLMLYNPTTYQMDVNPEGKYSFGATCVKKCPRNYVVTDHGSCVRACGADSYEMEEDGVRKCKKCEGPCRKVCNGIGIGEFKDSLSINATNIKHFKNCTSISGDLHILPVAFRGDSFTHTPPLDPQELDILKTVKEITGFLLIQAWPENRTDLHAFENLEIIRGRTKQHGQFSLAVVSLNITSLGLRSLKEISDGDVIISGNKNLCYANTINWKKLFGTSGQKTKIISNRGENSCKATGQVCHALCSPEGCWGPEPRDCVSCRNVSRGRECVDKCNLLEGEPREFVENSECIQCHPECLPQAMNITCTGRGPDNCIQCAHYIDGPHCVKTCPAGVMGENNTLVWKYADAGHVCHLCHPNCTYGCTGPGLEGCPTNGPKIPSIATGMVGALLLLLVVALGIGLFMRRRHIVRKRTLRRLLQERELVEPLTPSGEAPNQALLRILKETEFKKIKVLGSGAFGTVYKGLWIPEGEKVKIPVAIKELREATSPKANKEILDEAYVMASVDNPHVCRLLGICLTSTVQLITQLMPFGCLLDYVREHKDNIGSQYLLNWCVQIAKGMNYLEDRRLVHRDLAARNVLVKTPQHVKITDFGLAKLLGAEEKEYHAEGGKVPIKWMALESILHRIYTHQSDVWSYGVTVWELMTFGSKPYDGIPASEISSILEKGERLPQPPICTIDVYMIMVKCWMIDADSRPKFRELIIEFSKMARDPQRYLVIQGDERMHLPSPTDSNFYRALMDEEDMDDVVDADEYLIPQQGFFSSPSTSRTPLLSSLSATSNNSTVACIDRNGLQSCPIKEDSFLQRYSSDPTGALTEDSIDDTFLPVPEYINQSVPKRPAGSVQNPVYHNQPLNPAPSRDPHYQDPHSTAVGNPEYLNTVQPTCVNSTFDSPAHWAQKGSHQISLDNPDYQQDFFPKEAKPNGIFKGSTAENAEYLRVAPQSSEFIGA
Sequence of Cyclin-dependent kinase 4 (Homo sapiens) (P11802 whole entry): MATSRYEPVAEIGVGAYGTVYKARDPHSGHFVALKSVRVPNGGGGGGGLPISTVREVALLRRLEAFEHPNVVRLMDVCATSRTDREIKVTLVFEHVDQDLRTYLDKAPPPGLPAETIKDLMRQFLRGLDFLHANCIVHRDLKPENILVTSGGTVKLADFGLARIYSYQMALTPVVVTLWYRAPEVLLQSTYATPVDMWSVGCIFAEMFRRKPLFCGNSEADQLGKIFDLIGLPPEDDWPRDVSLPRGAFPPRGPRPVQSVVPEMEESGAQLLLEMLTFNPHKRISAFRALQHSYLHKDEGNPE
Sequence of Mitogen-activated protein kinase 1 (Homo sapiens) (P28482 whole entry): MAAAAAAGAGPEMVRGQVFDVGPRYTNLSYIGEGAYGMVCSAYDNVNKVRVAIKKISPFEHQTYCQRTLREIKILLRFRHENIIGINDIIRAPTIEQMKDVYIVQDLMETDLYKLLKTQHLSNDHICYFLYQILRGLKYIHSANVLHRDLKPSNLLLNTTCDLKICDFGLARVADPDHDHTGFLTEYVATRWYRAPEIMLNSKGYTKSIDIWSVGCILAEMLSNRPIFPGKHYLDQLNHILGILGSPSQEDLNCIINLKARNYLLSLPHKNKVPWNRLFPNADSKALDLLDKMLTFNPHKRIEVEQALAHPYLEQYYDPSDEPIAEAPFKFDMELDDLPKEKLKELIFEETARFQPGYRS
Sequence of Mitogen-activated protein kinase 3 (Homo sapiens) (P27361 whole entry): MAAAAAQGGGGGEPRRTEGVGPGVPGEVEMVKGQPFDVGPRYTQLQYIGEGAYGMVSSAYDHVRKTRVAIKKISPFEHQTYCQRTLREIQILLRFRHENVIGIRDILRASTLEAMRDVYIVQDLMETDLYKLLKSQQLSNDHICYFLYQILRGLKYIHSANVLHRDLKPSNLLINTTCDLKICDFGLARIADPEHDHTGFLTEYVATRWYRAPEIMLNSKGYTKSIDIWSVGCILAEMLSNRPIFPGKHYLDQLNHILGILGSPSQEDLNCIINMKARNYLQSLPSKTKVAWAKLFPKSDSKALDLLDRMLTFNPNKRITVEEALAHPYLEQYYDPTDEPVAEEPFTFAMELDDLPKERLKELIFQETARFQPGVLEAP
Sequence of Fibroblast growth factor receptor 4 (Homo sapiens) (P22455 22-802 limits assumed): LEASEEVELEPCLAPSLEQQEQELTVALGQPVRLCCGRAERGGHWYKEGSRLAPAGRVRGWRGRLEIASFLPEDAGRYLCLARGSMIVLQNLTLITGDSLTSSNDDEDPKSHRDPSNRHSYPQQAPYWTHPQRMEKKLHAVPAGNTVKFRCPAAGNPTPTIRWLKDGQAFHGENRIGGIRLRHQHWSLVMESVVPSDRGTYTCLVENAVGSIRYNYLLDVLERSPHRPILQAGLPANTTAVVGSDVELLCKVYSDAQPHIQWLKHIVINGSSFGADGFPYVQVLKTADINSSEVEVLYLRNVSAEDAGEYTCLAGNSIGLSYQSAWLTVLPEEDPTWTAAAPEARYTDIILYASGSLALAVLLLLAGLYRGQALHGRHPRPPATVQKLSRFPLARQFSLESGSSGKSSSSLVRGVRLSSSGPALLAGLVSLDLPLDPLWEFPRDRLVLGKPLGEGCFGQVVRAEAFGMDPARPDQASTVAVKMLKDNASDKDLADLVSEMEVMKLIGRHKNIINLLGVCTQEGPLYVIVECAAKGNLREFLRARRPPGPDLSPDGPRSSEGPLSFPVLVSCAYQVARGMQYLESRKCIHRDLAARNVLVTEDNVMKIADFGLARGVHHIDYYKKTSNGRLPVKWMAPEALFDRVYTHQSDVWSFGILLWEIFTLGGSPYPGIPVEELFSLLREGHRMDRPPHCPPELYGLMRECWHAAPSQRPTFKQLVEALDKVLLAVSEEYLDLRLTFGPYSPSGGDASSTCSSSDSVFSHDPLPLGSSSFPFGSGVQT

In general, solubility refers to the dissolved amount per volume that the medium holds. Read a high solubility as much dissolved substance. For orientation: inhibition means the change of the read-out against control, counted positive when it falls. Broadly, the pIC50 is the IC50 on a negative log10 scale, so that one unit is a factor of ten. Usually efflux ratio stands for a quotient of directional permeabilities that is used to spot active efflux. In [1], `Cc1ccc(C(=O)Nc2cccc(C(F)(F)F)c2)cc1-c1ccc2c(-c3cnn(C4CC4)c3)n[nH]c2c1` registered a solubility of 2 µM (≈ 1 µg/mL). Besides, the inhibition was 82% in [2]; 10% in [3]; 32% in data set [4]; 25.8% in [6]; 2.5% in [7]; -2.8% in data set [8]. For the same compound, the inhibition in data set [9] amounted to 80.6%; in data set [10] it was 27.2%; in [11], 59.3%; in data set [12], 48%; in [13], 0.9%; in data set [14], 10.4%. Besides, the inhibition in data set [15] was 94.2%; in data set [16], 99.8%; in data set [17] it was 13.1%; in [18], 47.5%; in [19], 47.1%. In the data set on KG-1, this compound gave a pIC50 of 6.96. Also, the efflux ratio at 2 h, 5 µM in data set [5] came out at 1.1.
